Experimental data as given in ChEMBL document CHEMBL5042469, “Unique Molecular Interaction with the Histone Deacetylase 6 Catalytic Tunnel: Crystallographic and Biological Characterization of a Model Chemotype” (J Med Chem, 2021).

Legend:
Histone deacetylase 8 = molecular target: T1, Histone deacetylase 8 (Homo sapiens, UniProt Q9BY41); test: Inhibition of full length human HDAC8 using FAM-labeled acetylated peptide as substrate by electrophoretic mobility shift assay
T1 sequence (Q9BY41 whole entry): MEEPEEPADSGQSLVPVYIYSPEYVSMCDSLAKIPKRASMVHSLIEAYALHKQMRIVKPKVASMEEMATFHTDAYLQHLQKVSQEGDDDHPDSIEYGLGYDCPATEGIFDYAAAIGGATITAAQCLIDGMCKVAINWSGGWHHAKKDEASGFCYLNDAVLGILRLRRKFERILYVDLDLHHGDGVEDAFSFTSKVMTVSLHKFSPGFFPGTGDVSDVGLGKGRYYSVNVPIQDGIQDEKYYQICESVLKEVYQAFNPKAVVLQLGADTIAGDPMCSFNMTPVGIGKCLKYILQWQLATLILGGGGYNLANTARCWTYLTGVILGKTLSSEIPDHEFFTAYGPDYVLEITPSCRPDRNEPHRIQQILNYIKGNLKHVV
Summary of the method: (§1)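 Full-length human HDAC isoform enzymatic assay by electrophoretic mobility shift, using a FAM-labelled acetylated peptide substrate. […] Values are the mean of duplicate experiments with 95% confidence intervals.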

Histone deacetylase 3 = Histone deacetylase 3 (Homo sapiens, UniProt O15379); test: Inhibition of full length human HDAC3 using FAM-labeled acetylated peptide as substrate by electrophoretic mobility shift assay; summary of the method: as §1
Histone deacetylase 11 = molecular target: T2, Histone deacetylase 11 (Homo sapiens, UniProt Q96DB2); test: Inhibition of full length human HDAC11 using FAM-labeled acetylated peptide as substrate by electrophoretic mobility shift assay; summary of the method: as §1
T2 sequence (Q96DB2 whole entry): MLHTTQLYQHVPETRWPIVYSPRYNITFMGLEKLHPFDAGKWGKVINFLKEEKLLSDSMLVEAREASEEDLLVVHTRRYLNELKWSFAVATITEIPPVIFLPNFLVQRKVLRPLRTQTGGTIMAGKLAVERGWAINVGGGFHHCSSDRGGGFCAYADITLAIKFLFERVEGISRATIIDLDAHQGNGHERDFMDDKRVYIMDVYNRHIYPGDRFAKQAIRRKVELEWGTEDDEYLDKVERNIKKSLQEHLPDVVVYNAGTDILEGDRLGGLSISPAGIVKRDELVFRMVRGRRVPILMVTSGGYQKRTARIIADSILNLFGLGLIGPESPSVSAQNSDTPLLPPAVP

[1] = molecular target: T3, Protein deacetylase HDAC6 (Homo sapiens, UniProt Q9UBN7); test: Inhibition of full length human HDAC6 using FAM-labeled acetylated peptide as substrate by electrophoretic mobility shift assay
T3 sequence (Q9UBN7 whole entry): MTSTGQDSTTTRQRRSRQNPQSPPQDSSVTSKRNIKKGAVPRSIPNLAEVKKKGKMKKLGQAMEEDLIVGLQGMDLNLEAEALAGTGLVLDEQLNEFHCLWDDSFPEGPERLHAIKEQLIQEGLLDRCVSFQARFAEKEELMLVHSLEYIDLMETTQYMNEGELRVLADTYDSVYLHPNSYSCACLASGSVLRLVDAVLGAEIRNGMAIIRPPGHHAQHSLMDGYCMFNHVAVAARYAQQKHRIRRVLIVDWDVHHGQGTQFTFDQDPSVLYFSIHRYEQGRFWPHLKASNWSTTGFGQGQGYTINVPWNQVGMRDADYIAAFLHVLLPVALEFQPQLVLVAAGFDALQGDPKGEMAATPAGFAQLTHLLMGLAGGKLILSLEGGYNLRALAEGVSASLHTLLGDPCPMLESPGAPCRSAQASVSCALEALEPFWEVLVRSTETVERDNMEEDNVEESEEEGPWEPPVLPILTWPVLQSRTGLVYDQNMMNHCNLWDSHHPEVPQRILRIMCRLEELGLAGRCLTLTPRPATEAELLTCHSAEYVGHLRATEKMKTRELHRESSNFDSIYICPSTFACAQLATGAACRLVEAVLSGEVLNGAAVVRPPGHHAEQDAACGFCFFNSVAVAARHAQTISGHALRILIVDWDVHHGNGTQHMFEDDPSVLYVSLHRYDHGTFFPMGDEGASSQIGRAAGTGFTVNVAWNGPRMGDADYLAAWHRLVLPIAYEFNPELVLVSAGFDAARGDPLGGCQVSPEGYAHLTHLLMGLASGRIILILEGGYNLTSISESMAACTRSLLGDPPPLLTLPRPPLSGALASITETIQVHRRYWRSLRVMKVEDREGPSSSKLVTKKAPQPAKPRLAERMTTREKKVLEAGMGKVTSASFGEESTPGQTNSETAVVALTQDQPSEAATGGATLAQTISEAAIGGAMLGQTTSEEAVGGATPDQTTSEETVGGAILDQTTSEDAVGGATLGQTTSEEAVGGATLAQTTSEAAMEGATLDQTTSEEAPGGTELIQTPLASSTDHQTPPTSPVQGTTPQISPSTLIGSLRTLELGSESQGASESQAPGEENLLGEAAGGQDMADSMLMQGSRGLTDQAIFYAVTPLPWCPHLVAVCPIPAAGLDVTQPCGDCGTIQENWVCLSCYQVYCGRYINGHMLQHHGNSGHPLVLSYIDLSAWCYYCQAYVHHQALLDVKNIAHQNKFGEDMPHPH

Chain of Histone deacetylase 3 (O15379 whole entry): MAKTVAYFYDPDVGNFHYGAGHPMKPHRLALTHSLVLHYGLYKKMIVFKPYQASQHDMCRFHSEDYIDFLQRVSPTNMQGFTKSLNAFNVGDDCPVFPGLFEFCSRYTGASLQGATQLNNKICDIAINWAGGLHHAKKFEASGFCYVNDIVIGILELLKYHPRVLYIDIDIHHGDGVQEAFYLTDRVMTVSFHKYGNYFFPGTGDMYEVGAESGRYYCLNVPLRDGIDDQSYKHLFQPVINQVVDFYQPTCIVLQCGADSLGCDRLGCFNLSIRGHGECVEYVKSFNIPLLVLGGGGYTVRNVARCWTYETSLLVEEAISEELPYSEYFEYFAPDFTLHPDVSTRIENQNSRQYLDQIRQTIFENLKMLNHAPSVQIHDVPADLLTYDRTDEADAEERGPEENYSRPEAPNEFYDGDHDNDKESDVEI

IC50 (Histone deacetylase 8) | IC50 (Histone deacetylase 3) | IC50 (Histone deacetylase 11) | IC50 [1] | SMILES
0.367 µM | > 1 µM | 0.787 µM | 0.013 µM | O=C(NO)c1ccc(CN(Cc2ccc(F)cc2)S(=O)(=O)c2c(F)c(F)c(F)c(F)c2F)cc1
0.068 µM | > 1 µM | 0.088 µM | 0.042 µM | CC(C)(C)c1ccc(CN(Cc2ccc(C(=O)NO)cc2)S(=O)(=O)c2c(F)c(F)c(F)c(F)c2F)cc1
 |  |  | 0.4 µM | O=C(CCCCCCC(=O)N/N=C/c1ccc(N(c2ccccc2)c2ccccc2)cc1)NO
> 1 µM | > 1 µM | > 1 µM |  | O=C(NO)c1ccc(CNS(=O)(=O)c2c(F)c(F)c(F)c(F)c2F)cc1
> 1 µM | > 1 µM | > 1 µM | 0.014 µM | O=C(NO)c1ccc(CN(Cc2ccncc2)S(=O)(=O)c2c(F)c(F)c(F)c(F)c2F)cc1
0.86 µM | > 1 µM | > 1 µM | 0.021 µM | O=C(NO)c1ccc(CN(Cc2ccc(F)cc2)S(=O)(=O)c2cc(F)c(F)c(F)c2F)cc1
0.412 µM | > 1 µM | 0.235 µM | 0.014 µM | O=C(NO)c1ccc(CN(Cc2cccc(F)c2)S(=O)(=O)c2cc(F)c(F)c(F)c2F)cc1
> 1 µM | > 1 µM | > 1 µM | 0.045 µM | O=C(NO)c1ccc(CN(Cc2ccc(C(F)(F)F)cc2)S(=O)(=O)c2c(F)c(F)c(F)c(F)c2F)cc1
0.581 µM | > 1 µM | 0.472 µM | 0.011 µM | O=C(NO)c1ccc(CN(Cc2ccncc2)S(=O)(=O)c2cc(F)c(F)c(F)c2F)cc1
0.15 µM | > 1 µM | 0.122 µM | 0.009 µM | O=C(NO)c1ccc(CN(Cc2ccccc2)S(=O)(=O)c2c(F)c(F)c(F)c(F)c2F)cc1
0.241 µM | > 1 µM | 0.263 µM | 0.01 µM | O=C(NO)c1ccc(CN(Cc2ccccc2F)S(=O)(=O)c2cc(F)c(F)c(F)c2F)cc1
0.332 µM | 0.896 µM | 0.941 µM | 0.006 µM | O=C(NO)c1ccc(CN(Cc2ccccn2)S(=O)(=O)c2cc(F)c(F)c(F)c2F)cc1
> 1 µM | > 1 µM | > 1 µM | 0.029 µM | CN(C)c1ccc(CN(Cc2ccc(C(=O)NO)cc2)S(=O)(=O)c2c(F)c(F)c(F)c(F)c2F)cc1
0.155 µM | 0.697 µM | 0.115 µM | 0.005 µM | O=C(NO)c1ccc(CN(Cc2ccccc2)S(=O)(=O)c2cc(F)c(F)c(F)c2F)cc1
0.101 µM | > 1 µM | 0.073 µM | 0.006 µM | Cc1ccc(CN(Cc2ccc(C(=O)NO)cc2)S(=O)(=O)c2c(F)c(F)c(F)c(F)c2F)cc1
